The values below come from ChEMBL document CHEMBL1152430, “Selective inhibition of nicotinamide adenine dinucleotide kinases by dinucleoside disulfide mimics of nicotinamide adenine dinucleotide analogues” (Bioorg Med Chem, 2009).

Assay [1] can be described thus: Inhibition of horse liver alcohol dehydrogenase. Further details: species or system Equus caballus.
Assay [2] can be described thus: (§1) Inhibition of human IMPDH.
Assay [3] has as its target T1, NAD kinase (Mycobacterium tuberculosis, UniProt P9WHV7).
T1 sequence (P9WHV7 whole entry): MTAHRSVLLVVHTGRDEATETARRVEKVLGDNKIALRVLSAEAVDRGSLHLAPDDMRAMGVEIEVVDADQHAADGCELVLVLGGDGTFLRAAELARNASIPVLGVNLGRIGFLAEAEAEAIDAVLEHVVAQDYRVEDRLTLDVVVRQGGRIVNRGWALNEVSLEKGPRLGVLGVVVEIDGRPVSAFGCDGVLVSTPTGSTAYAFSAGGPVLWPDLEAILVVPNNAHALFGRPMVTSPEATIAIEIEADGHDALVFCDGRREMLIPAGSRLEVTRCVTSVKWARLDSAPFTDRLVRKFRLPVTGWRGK
Kind of assay: Inhibition of Mycobacterium tuberculosis NAD kinase by modified HPLC based assay. The method, boiled down: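 Purified-to-homogeneity M. tuberculosis NAD kinase incubated at 37 °C in 50 mM Tris/HCl pH 8.0, 20 mM MgCl₂ with ATP and NAD substrates, without or with varying inhibitor concentrations. Reaction stopped with HClO₄, neutralized with K₂CO₃, nucleotides resolved by reversed-phase C18 HPLC with potassium phosphate pH 6.0/methanol gradient.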

Assay [4] is described as follows: Binding affinity to penicillopepsin.
In assay [5] the target is L-lactate dehydrogenase (Homo sapiens) (UniProt V9HWB9). The experiment in a line: Inhibition of human LDH at 100 uM.
In assay [6] the target is Inosine-5'-monophosphate dehydrogenase 1 (Homo sapiens) (UniProt P20839). The experiment in a line: Inhibition of human IMPDH1 at 100 uM.
In assay [7] the target is Inosine-5'-monophosphate dehydrogenase 2 (Homo sapiens) (UniProt P12268). Kind of assay: Inhibition of human IMPDH2 at 100 uM.
Assay [8] deals with T2, NAD kinase (Homo sapiens, UniProt O95544).
T2 sequence (O95544 whole entry): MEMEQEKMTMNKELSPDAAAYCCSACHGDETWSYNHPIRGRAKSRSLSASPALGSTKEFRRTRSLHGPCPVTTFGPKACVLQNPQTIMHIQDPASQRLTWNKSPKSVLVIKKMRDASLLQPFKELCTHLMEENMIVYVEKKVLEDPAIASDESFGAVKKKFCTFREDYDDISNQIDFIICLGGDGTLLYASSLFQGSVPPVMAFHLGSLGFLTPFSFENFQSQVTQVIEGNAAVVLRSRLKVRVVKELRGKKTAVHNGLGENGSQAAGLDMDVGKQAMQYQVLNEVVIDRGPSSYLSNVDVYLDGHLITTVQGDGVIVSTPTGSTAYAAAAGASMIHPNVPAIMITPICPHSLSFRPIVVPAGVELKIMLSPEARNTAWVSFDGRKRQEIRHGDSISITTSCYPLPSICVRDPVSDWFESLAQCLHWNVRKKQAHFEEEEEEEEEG
The experiment in a line: Inhibition of human NAD kinase by modified HPLC based assay.

Assay [9] deals with L-lactate dehydrogenase (Homo sapiens) (UniProt V9HWB9). Kind of assay: Inhibition of human LDH.
The species entered for a further assay is Homo sapiens. Described as §1.
Assay [10] in a line: Inhibition of Listeria monocytogenes NADK1.

Calls of active or inactive are those of the source. The calls are words filed in the database; no cut-off is given here.

Sequence of Inosine-5'-monophosphate dehydrogenase 2 (Homo sapiens) (P12268 2-514 limits assumed): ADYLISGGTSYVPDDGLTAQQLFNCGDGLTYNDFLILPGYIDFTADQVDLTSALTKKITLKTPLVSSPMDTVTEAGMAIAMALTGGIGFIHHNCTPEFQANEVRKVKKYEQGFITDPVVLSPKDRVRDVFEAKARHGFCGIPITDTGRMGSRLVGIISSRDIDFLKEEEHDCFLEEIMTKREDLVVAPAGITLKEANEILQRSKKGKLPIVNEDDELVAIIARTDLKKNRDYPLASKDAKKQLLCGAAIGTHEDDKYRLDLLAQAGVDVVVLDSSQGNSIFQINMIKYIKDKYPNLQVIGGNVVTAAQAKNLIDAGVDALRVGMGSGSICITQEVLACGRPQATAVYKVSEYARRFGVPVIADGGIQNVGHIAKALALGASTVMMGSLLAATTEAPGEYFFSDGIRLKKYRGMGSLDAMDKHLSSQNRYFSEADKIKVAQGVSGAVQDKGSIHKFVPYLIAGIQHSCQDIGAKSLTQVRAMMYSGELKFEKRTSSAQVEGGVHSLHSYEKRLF
Sequence of Inosine-5'-monophosphate dehydrogenase 1 (Homo sapiens) (P20839 2-514 limits assumed): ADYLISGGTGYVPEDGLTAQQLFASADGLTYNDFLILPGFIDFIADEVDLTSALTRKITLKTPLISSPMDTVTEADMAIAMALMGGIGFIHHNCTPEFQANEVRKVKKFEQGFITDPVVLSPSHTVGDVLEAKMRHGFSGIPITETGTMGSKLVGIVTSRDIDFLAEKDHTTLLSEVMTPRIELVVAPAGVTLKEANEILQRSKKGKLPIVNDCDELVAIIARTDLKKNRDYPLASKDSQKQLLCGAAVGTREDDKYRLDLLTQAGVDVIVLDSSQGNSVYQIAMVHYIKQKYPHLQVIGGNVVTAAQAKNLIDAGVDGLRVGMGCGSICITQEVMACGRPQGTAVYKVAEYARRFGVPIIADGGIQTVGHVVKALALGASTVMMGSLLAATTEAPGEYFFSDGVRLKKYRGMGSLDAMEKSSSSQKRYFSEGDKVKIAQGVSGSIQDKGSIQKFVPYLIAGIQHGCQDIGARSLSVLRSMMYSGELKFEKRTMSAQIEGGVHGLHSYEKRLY

A word on the Ki: it is a dissociation constant, usually derived from enzyme kinetics or from competition with a known ligand. Low readings indicate a stronger hold on the target, high ones a looser hold on the target. On to `NC(=O)c1csc([C@@H]2O[C@H](COP(=O)(O)OP(=O)(O)OC[C@H]3O[C@@H](n4cnc5c(N)ncnc54)[C@H](O)[C@@H]3O)[C@@H](O)[C@H]2O)n1` [TIAZOFURIN ADENINE DINUCLEOTIDE], for which the Ki in [1] came out at 1 nM; in assay [2], 100 nM.
The IC50 is the midpoint of a concentration-inhibition curve. As to `NC(=O)c1cccc([C@@H]2O[C@H](COP(=O)(O)OP(=O)(O)OC[C@H]3O[C@@H](n4cnc5c(N)ncnc54)[C@H](O)[C@@H]3O)[C@@H](O)[C@H]2O)c1` [BENZAMIDEADENINEDINUCLEOSIDE], at NAD kinase [3] (read-out: IC50), the IC50 amounted to 200 µM.
`COC(=O)[C@H](Cc1ccccc1)OP(=O)(O)[C@H](CC(C)C)NC(=O)[C@H](CC(N)=O)NC(=O)[C@@H](NC(=O)CC(C)C)C(C)C` gave an inhibition constant (Ki) in [4] of 42 nM.
On to `C[C@@]1(O)[C@H](O)[C@@H](CSSC[C@H]2O[C@@H](n3cnc4c(N)ncnc43)[C@](C)(O)[C@@H]2O)O[C@H]1n1cnc2c(N)ncnc21`, for which the IC50 was determined as 500 µM on NAD kinase [3] (read-out: IC50) and 280 µM on NAD kinase [8] (read-out: IC50). Further, the inhibition entry in assay [5], in assay [6] and in assay [7] was “inactive” throughout.
For `Nc1ncnc2c1nc(Br)n2[C@@H]1O[C@H](CSSC[C@H]2O[C@@H](n3c(Br)nc4c(N)ncnc43)[C@H](O)[C@@H]2O)[C@@H](O)[C@H]1O`, the figures for the IC50 at NAD kinase [3] (read-out: IC50) and at NAD kinase [8] (read-out: IC50) were 19 µM and 6 µM, respectively. Further, the inhibition entry in assay [5], in [6] and in assay [7] was “inactive” in each case.
On to `Nc1ncnc2c1ncn2[C@@H]1O[C@H](CSSC[C@H]2O[C@@H](n3c(Br)nc4c(N)ncnc43)[C@H](O)[C@@H]2O)[C@@H](O)[C@H]1O`, for which the IC50 is 14 µM on NAD kinase [3] (read-out: IC50) and 6 µM on NAD kinase [8] (read-out: IC50). In addition, the inhibition result in [5], in assay [6] and in assay [7] was “inactive” in each case.
Regarding `COC(=O)[C@@H]1Cc2cccc(c2)CNC(=O)C[C@H](NC(=O)[C@@H](NC(=O)CC(C)C)C(C)C)C(=O)N[C@@H](CC(C)C)P(=O)(O)O1`, in assay [4], the inhibition constant (Ki) came to 0.1 nM. This counts as sub-nanomolar.
`CCc1nc(N)c2ncn([C@@H]3O[C@H](COP(=O)(O)OP(=O)(O)OC[C@H]4O[C@@H](c5nc(C(N)=O)cs5)[C@H](O)[C@@H]4O)[C@@H](O)[C@H]3O)c2n1` yielded an inhibition constant (Ki) in assay [2] of 1 nM. This lies in the single-digit nanomolar range.
On to `NC(=O)c1csc([C@@H]2O[C@H](CSSC[C@H]3O[C@@H](n4cnc5c(N)ncnc54)[C@H](O)[C@@H]3O)[C@@H](O)[C@H]2O)n1`, for which the IC50 turned out to be 80 µM at NAD kinase [3] (read-out: IC50) and 110 µM at NAD kinase [8] (read-out: IC50). Besides, the inhibition entry (in assay [5]; in assay [9]; in assay [6]; in assay [7]; in the assay listed under Homo sapiens) was “inactive” throughout.
As for `NC(=O)c1csc([C@@H]2O[C@H](CSSC[C@H]3O[C@@H](c4nc(C(N)=O)cs4)[C@H](O)[C@@H]3O)[C@@H](O)[C@H]2O)n1`, the IC50 entry at NAD kinase [3] and against NAD kinase [8] was “Not Active” throughout. Also, the inhibition entry (in assay [5]; in assay [9]; in assay [6]; in [7]; in the assay listed under Homo sapiens) was “inactive” throughout.
`Nc1ncnc2c1ncn2[C@@H]1O[C@H](CSSC[C@H]2O[C@@H](n3cnc4c(N)ncnc43)[C@H](O)[C@@H]2O)[C@@H](O)[C@H]1O` had an inhibitory constant (Ki) in [10] of 20 µM. In addition, the concentration for half-maximal inhibition (IC50) on NAD kinase [3] (read-out: IC50) is 45 µM; on NAD kinase [8] (read-out: IC50), 87 µM. The inhibition entry (in assay [5]; in assay [9]; in assay [6]; in assay [7]; in the assay listed under Homo sapiens) was “inactive” throughout.
For `C[C@@]1(O)[C@@H](CSSC[C@H]2O[C@@H](n3cnc4c(N)ncnc43)[C@H](O)[C@]2(C)O)O[C@@H](n2cnc3c(N)ncnc32)[C@@H]1O`, the IC50 entry at NAD kinase [3] and at NAD kinase [8] was “Not Active” throughout. Moreover, the inhibition result in assay [5], in assay [6] and in assay [7] was “inactive” in each case.
For `C#Cc1nc(N)c2ncn([C@@H]3O[C@H](COP(=O)(O)OP(=O)(O)OC[C@H]4O[C@@H](c5nc(C(N)=O)cs5)[C@H](O)[C@@H]4O)[C@@H](O)[C@H]3O)c2n1`, the Ki in assay [2] is 10 nM.
For the compound `Nc1ncnc2c1nc(-c1ccccc1)n2[C@@H]1O[C@H](CSSC[C@H]2O[C@@H](n3c(-c4ccccc4)nc4c(N)ncnc43)[C@H](O)[C@@H]2O)[C@@H](O)[C@H]1O`, the IC50 result was “Not Active” against NAD kinase [3] and 45 µM on NAD kinase [8] (read-out: IC50). Besides, the inhibition result in [5], in assay [6] and in assay [7] was “inactive” throughout.
In turn, `NC(=O)c1csc([C@@H]2O[C@H](COP(=O)(O)OP(=O)(O)OC[C@H]3O[C@@H](n4cnc5c(N)nc(I)nc54)[C@H](O)[C@@H]3O)[C@@H](O)[C@H]2O)n1` displayed a Ki in [2] of 20 nM. That is a double-digit nanomolar value.
